# Where a chain is given by its changes, count along the chain named. Names may count otherwise.
# B1: YFP-hEXO1-F506A;F507A: MIP-box (putative PIP-box) substitution variant of YFP-hEXO1 (protein, UniProt Q9UQ84 1-846, looked up, variant F506A F507A)
# Exonuclease 1: MGIQGLLQFIKEASEPIHVRKYKGQVVAVDTYCWLHKGAIACAEKLAKGEPTDRYVGFCMKFVNMLLSHGIKPILVFDGCTLPSKKEVERSRRERRQANLLKGKQLLREGKVSEARECFTRSINITHAMAHKVIKAARSQGVDCLVAPYEADAQLAYLNKAGIVQAIITEDSDLLAFGCKKVILKMDQFGNGLEIDQARLGMCRQLGDVFTEEKFRYMCILSGCDYLSSLRGIGLAKACKVLRLANNPDIVKVIKKIGHYLKMNITVPEDYINGFIRANNTFLYQLVFDPIKRKLIPLNAYEDDVDPETLSYAGQYVDDSIALQIALGNKDINTFEQIDDYNPDTAMPAHSRSHSWDDKTCQKSANVSSIWHRNYSPRPESGTVSDAPQLKENPSTVGVERVISTKGLNLPRKSSIVKRPRSAELSEDDLLSQYSLSFTKKTKKNSSEGNKSLSFSEVFVPDLVNGPTNKKSVSTPPRTRNKFATFLQRKNEESGAVVVPGTRSRAACSSDSTDCVSNKVSIQPLDETAVTDKENNLHESEYGDQEGKRLVDTDVARNSSDDIPNNHIPGDHIPDKATVFTDEESYSFESSKFTRTISPPTLGTLRSCFSWSGGLGDFSRTPSPSPSTALQQFRRKSDSPTSLPENNMSDVSQLKSEESSDDESHPLREEACSSQSQESGEFSLQSSNASKLSQCSSKDSDSEESDCNIKLLDSQSDQTSKLRLSHFSKKDTPLRNKVPGLYKSSSADSLSTTKIKPLGPARASGLSKKPASIQKRKHHNAENKPGLQIKLNELWKNFGFKKDSEKLPPCKKPLSPVRDNIQLTPEAEEDIFNKPECGRVQRAIFQ
# modifications: N-terminal YFP tag
# B2: hEXO1-K418A: NLS mutant (protein, UniProt Q9UQ84 1-846, looked up, variant K418A)
# Exonuclease 1: B1 Exonuclease 1 with K418A, A506F, A507F
# modifications: N-terminal YFP tag
# B3: hEXO1-Δ423–507: internal deletion variant (protein)
# chain: MGIQGLLQFIKEASEPIHVRKYKGQVVAVDTYCWLHKGAIACAEKLAKGEPTDRYVGFCMKFVNMLLSHGIKPILVFDGCTLPSKKEVERSRRERRQANLLKGKQLLREGKVSEARECFTRSINITHAMAHKVIKAARSQGVDCLVAPYEADAQLAYLNKAGIVQAIITEDSDLLAFGCKKVILKMDQFGNGLEIDQARLGMCRQLGDVFTEEKFRYMCILSGCDYLSSLRGIGLAKACKVLRLANNPDIVKVIKKIGHYLKMNITVPEDYINGFIRANNTFLYQLVFDPIKRKLIPLNAYEDDVDPETLSYAGQYVDDSIALQIALGNKDINTFEQIDDYNPDTAMPAHSRSHSWDDKTCQKSANVSSIWHRNYSPRPESGTVSDAPQLKENPSTVGVERVISTKGLNLPRKSSIVKRPRSCSSDSTDCVSNKVSIQPLDETAVTDKENNLHESEYGDQEGKRLVDTDVARNSSDDIPNNHIPGDHIPDKATVFTDEESYSFESSKFTRTISPPTLGTLRSCFSWSGGLGDFSRTPSPSPSTALQQFRRKSDSPTSLPENNMSDVSQLKSEESSDDESHPLREEACSSQSQESGEFSLQSSNASKLSQCSSKDSDSEESDCNIKLLDSQSDQTSKLRLSHFSKKDTPLRNKVPGLYKSSSADSLSTTKIKPLGPARASGLSKKPASIQKRKHHNAENKPGLQIKLNELWKNFGFKKDSEKLPPCKKPLSPVRDNIQLTPEAEEDIFNKPECGRVQRAIFQ
# modifications: 35S-cysteine label; left off: myc, C-terminal, state not stated | His6, C-terminal, state not stated
# B4: YFP-hEXO1-S702X: COOH-terminally truncated version of YFP-hEXO1, truncated from amino acid 702 (protein, UniProt Q9UQ84 1-701, looked up, fragment)
# chain: MGIQGLLQFIKEASEPIHVRKYKGQVVAVDTYCWLHKGAIACAEKLAKGEPTDRYVGFCMKFVNMLLSHGIKPILVFDGCTLPSKKEVERSRRERRQANLLKGKQLLREGKVSEARECFTRSINITHAMAHKVIKAARSQGVDCLVAPYEADAQLAYLNKAGIVQAIITEDSDLLAFGCKKVILKMDQFGNGLEIDQARLGMCRQLGDVFTEEKFRYMCILSGCDYLSSLRGIGLAKACKVLRLANNPDIVKVIKKIGHYLKMNITVPEDYINGFIRANNTFLYQLVFDPIKRKLIPLNAYEDDVDPETLSYAGQYVDDSIALQIALGNKDINTFEQIDDYNPDTAMPAHSRSHSWDDKTCQKSANVSSIWHRNYSPRPESGTVSDAPQLKENPSTVGVERVISTKGLNLPRKSSIVKRPRSAELSEDDLLSQYSLSFTKKTKKNSSEGNKSLSFSEVFVPDLVNGPTNKKSVSTPPRTRNKFATFLQRKNEESGAVVVPGTRSRFFCSSDSTDCVSNKVSIQPLDETAVTDKENNLHESEYGDQEGKRLVDTDVARNSSDDIPNNHIPGDHIPDKATVFTDEESYSFESSKFTRTISPPTLGTLRSCFSWSGGLGDFSRTPSPSPSTALQQFRRKSDSPTSLPENNMSDVSQLKSEESSDDESHPLREEACSSQSQESGEFSLQSSNASKLSQCSSKDSD
# modifications: N-terminal YFP tag
# Assays:
# [1] = system: hMLH1; details: MIP-box mutant; ref [52]; cited from earlier work
# [2] = system: PCNA replication foci in NIH3T3 cells; type: cell-based, murine; details: for Small foci (CFP-PCNA) / Large foci (CFP-PCNA) / Mid Foci (CFP-PCNA): CFP channel (CFP-PCNA) in cells co-expressing the hEXO1 protein, 50 co-transfected cells; for Small foci (CFP-PCNA): early S-phase foci; for Large foci (CFP-PCNA): late S-phase foci; for Mid Foci (CFP-PCNA): mid S-phase foci; for foci formation and co-localization with PCNA during S-phase: NIH3T3 cells co-transfected with CFP-PCNA, 24–48 h; for sub-cellular localization: NIH3T3 cells, confocal imaging
# In short: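 Murine NIH3T3 cells were kept in DMEM with 10% FBS and penicillin/streptomycin at 37 °C, 10% CO₂. Cells (2*10⁵ per glass-bottom dish) were seeded 24 h before ExGen500 co-transfection with 3 μg total plasmid (CFP-PCNA plus YFP fusion). Confocal imaging at 24–48 h. Co-transfected cells were counted and binned by pattern, e.g. "no foci" (diffuse CFP-PCNA, diffuse nuclear YFP).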
# [3] = system: laser induced DNA double strand breaks in HeLa cells; type: cell-based; details: laser irradiation
# [4] = system: laser induced DNA double strand breaks in HeLa cells; details: NLS mutant, ref [43]; cited from earlier work
# [5] = system: hMLH1; experiment: Interaction of hEXO1 variants with hMLH1; type: binding, human; details: GST-hMLH1 pull-down, 35S-labeled IVTT protein; Fig. S1
Molecule,influence of mutation on hEXO1 hMLH1 interaction [1],Small foci (CFP-PCNA) [2] [%],Large foci (CFP-PCNA) [2] [%],Mid Foci (CFP-PCNA) [2] [%],effect of expression on S-phase distribution ([2]; NIH3T3 cells co-expressing CFP-PCNA),foci formation and co-localization with PCNA during S-phase [2],sub-cellular localization [2],nuclear translocation in response to laser induced DNA damage [3],nuclear localization in untreated cells [4],hMLH1 interaction [5]
B1,influence hEXO1 hMLH1 interactions,4,0,0,"only very few S-phase cells, co-expressing this variant and PCNA were observed",unable to associate with PCNA in replication foci,higher degree of cytoplasmic distribution,,,
B2,,,,,,,,translocated from the cytoplasm into the nucleus in response to laser induced DNA damage,excluded from the nucleus in untreated cells,
B3,,,,,,,,,,sustain partial hMLH1 interaction
B4,,18,8,20,,none of the variant proteins were able to form foci or co-localize with PCNA during S-phase,strictly nuclear,,,sustain partial hMLH1 interaction

# From paper PMC4586255 (DNA repair, 2010)
